A selection: hits, their analogues and other compounds. The true share with any hit is near 1.7%.
DNMT1 inh – human DNMT1 methyltransferase inhibitors, primary screen, biochemical, molecular beacon, fluorescence, HinP1I cleavage, uHTS; DNA (cytosine-5)-methyltransferase 1 (Homo sapiens), P26358; inhibition (reported as % activation of signal), % at 10 µM; actives 0.83% (n = 360,000); in the data active = inhibition above about 50%
LMPTP block – LMPTP phosphatase inhibitors, primary screen, biochemical, fluorescence intensity, uHTS; recombinant LMPTP-A, OMFP fluorogenic substrate; inhibition, % at 20 µM; actives 0.22% (n = 360,000);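 active = compounds that cut the enzyme signal by at least half of the control window in the single-dose screen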;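 note: plate controls were DMSO wells with enzyme plus substrate for no effect and substrate without enzyme for full effect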
Target sequence (P24666 whole entry, looked up): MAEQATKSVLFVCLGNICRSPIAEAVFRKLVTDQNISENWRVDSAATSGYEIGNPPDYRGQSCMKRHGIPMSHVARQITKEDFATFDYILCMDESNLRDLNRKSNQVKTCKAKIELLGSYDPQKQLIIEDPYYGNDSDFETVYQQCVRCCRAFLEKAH
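Test system: LMPTP-A phosphatase enzyme; input: 0.625 nM LMPTP-A final; reagent: OMFP substrate, 400 µM final; compound dosing: 20 µM single dose, 3% DMSO; incubation: 50 min dark incubation at room temperature; measured by: endpoint fluorescence intensity from OMFP dephosphorylation; measure: % inhibition relative to no-enzyme and uninhibited control wells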
SUMO1 PPI mod – modulators of SUMO1 protein-protein interactions, primary screen, biochemical, uHTS; actives 0.33% (n = 360,000); inhibition, % at 20 µM; AID 602429, 2012; SUMO1 binding to a labelled peptide, TR-FRET, 1 h; Small ubiquitin-related modifier 1 (Homo sapiens), P63165; in the data active = inhibition above about 37%
Target sequence (P63165 whole entry, looked up): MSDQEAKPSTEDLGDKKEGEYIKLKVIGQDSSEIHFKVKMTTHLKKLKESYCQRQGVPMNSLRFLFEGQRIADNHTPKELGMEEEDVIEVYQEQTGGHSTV
STEP block – STEP phosphatase inhibitors, primary screen, biochemical, fluorescence intensity, uHTS | recombinant STEP, OMFP fluorogenic substrate | AID 588621, 2011 | inhibition, % at 20 µM | actives 0.25% (n = 360,000) | Tyrosine-protein phosphatase non-receptor type 5 (Homo sapiens), P54829;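 active = inhibition at 20 µM, scaled per plate between control wells, above about 37%, limit read from the data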;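 note: 0% = DMSO with enzyme and substrate and 100% = substrate only without enzyme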
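Test system: STEP tyrosine phosphatase / Reagent: OMFP at 25 µM / Doses: 20 µM, 1% DMSO / Read-out: percent inhibition scaled to no-enzyme and uninhibited-enzyme controls, plate-pattern corrected / Detection: FITC-channel fluorescence of OMFP product / Medium: Bis-Tris buffer pH 6.0, 2.5 mM DTT, 0.005% Tween 20 / Schedule: 20 min at room temperature, dark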
Scp1 inh – Scp-1 phosphatase inhibitors, primary screen, biochemical, colorimetric, uHTS | actives 0.88% (n = 340,000) | Carboxy-terminal domain RNA polymerase II polypeptide A small phosphatase 1 (Homo … | inhibition, % at 20 µM | AID 493091, 2011 | Recombinant Scp1, phosphopeptide, malachite green phosphate absorbance;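 active = inhibition above about 50% at 20 µM, limit read from the data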;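 note: plate controls were DMSO wells with enzyme for no effect and wells lacking enzyme for full effect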
Target sequence (Q9GZU7 76-261 limits assumed): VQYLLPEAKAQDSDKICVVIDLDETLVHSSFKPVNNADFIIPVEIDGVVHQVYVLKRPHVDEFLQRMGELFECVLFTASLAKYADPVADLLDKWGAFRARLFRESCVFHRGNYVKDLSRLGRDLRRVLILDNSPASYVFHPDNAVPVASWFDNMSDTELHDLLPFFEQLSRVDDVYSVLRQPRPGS
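Test system: SCP-1 catalytic domain; Buffer or medium: Acidic Tris acetate buffer with magnesium and detergent; Also added: Phosphorylated 17-residue peptide substrate; Compound: single 20 µM dose, 1% DMSO; Schedule: enzyme reaction 45 min at room temperature, colour 5 min, stabilisation 30 min; Signal: Phosphate-binding colour reagent, absorbance read at 630 nm.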
Scp1 confirm – Scp-1 phosphatase inhibitors, retest, confirmation, biochemical, colorimetric, single concentration | shares compounds with Scp1 inh | recombinant SCP-1 catalytic domain, phosphate release, malachite green absorbance | inhibition, % at 20 µM | actives 61% (n = 2,500) | AID 540281, 2011;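 note: plate controls were DMSO with enzyme for no effect and buffer wells lacking enzyme for full effect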
Scp-1 MG ctr – colorimetric readout interference by compounds, confirmation, artefact control for Scp-1 inhibitor project, biochemical, single concentration | shares compounds with Scp1 inh | Colorimetric interference counterscreen, malachite green absorbance 630 nm | apparent inhibition (interference), % at 20 µM | 2,500 tested, under 10 active;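 note: compounds added after enzyme reaction finished so only phosphate colour detection is probed; plate controls were DMSO wells with completed Scp-1 reaction for no effect and substrate wells lacking enzyme for full effect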
Scp-1 Tm shift – Scp-1 binding by thermal shift, confirmation, orthogonal assay for Scp-1 inhibitor project, biophysical, differential scanning fluorimetry; shares compounds with Scp1 inh; Recombinant SCP1, Sypro Orange thermal shift Tm; thermal shift relative to vanadate control, % at 40 µM; actives 25% (n = 1,500);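 active = substances whose mean melting-temperature shift, as a percentage of the reference inhibitor's shift, reaches about 5.3%, limit read from the data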;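 note: 0% = Tm of DMSO wells and 100% = Tm with sodium orthovanadate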
Starred values were filed as active, the others as inactive.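 Rule for the calls, unless noted: active = inhibition of at least 30% at 20 µM; inactive = the rest.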

For Cc1nnc(NC(=O)CCSCCC(=O)Nc2nnc(C)s2)s1 the results were DNMT1 inh 32, LMPTP block 1, SUMO1 PPI mod 28, STEP block 0, Scp1 inh 82*, Scp1 confirm 74*, Scp-1 MG ctr -8 and Scp-1 Tm shift 2.
COc1ccc(S(=O)(=O)NCCSC(C)(C)C)c(Cl)c1Cl was read as DNMT1 inh -24, LMPTP block 1, SUMO1 PPI mod 3, STEP block -2, Scp1 inh 60*, Scp1 confirm 34*, Scp-1 MG ctr -16 and Scp-1 Tm shift -20.
`CCCC[C@@H]1Cc2[nH][nH]c(=O)c2[C@H](c2cccc3ccccc23)O1` gave LMPTP block 0 and SUMO1 PPI mod 3.
`Cn1c(=O)c(C(=O)CN2CC(=O)Nc3ccccc32)c(N)n(Cc2ccccc2)c1=O` gave DNMT1 inh 2, LMPTP block 0, SUMO1 PPI mod 2, STEP block 0, Scp1 inh -7, Scp1 confirm -7 and Scp-1 MG ctr -11.
`CCOC(=O)N1CCC(N2Cc3cccc(C(=O)NCc4ccc5c(c4)OCO5)c3C2=O)CC1` gave DNMT1 inh 20, LMPTP block 3, SUMO1 PPI mod 8, STEP block 6, Scp1 inh 92*, Scp1 confirm 65*, Scp-1 MG ctr -12 and Scp-1 Tm shift -6.
Cc1c(NS(=O)(=O)c2cc(C(=O)NCCN(C)C)ccc2Cl)c(=O)n(-c2ccccc2)n1C was read as DNMT1 inh 26, LMPTP block 18, SUMO1 PPI mod 13, STEP block 23, Scp1 inh 73*, Scp1 confirm 37*, Scp-1 MG ctr -11 and Scp-1 Tm shift -11.
Screening COc1cccc(NC(=O)C2CCC(CNC(=O)[C@@H]3Cc4ccccc4CN3)CC2)c1 (some centres undefined) returned DNMT1 inh 0, LMPTP block -1, SUMO1 PPI mod 6, STEP block 0 and Scp1 inh -5.
For Cc1ncc([N+](=O)[O-])n1CC(=O)NC1CCCCCC1 the results were DNMT1 inh 1, LMPTP block 0, SUMO1 PPI mod -3, STEP block -3 and Scp1 inh -2.
For Nc1nc(Nc2ccccc2)sc1C(=O)c1ccccc1 the results were DNMT1 inh -8, LMPTP block 3, SUMO1 PPI mod -24, STEP block 2 and Scp1 inh 5.
For C=CCC[C@H](Cc1ccc(F)cc1)C(=O)OC[C@@H](C)NC(=O)[C@@H](CC=C)CC(=O)N[C@H](CO)Cc1ccccc1 the results were DNMT1 inh 1, LMPTP block 2, SUMO1 PPI mod -2, STEP block 0 and Scp1 inh 0.
Screening COc1cc(CC(=O)N2CCN(S(=O)(=O)c3ccc(C(C)C)cc3)CC2)cc(OC)c1OC returned DNMT1 inh 42, LMPTP block 0, SUMO1 PPI mod -1 and STEP block 1.
Screening O=C(CN1C(=O)C(=O)N(Cc2ccco2)C1=O)Nc1ccc(F)c(F)c1F returned DNMT1 inh 11, LMPTP block 0, SUMO1 PPI mod -2, STEP block -1 and Scp1 inh 1.
